Data as given in ChEMBL document CHEMBL1129660, “Studies on 6-aminoquinolones: synthesis and antibacterial evaluation of 6-amino-8-methylquinolones” (J Med Chem, 1996).
Converted amounts (≈) assume the structure as drawn.

Key:
Type in all cases: functional
Escherichia coli [1] = experiment: Inhibitory activity against gyrase supercoiling activity from Escherichia coli
Summary of the method: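 Inhibition of DNA gyrase supercoiling activity, by a previously described protocol with slight modifications. IC50 derived by densitometric quantification of the supercoiled DNA peak in an agarose gel.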

[2] = tested on: Staphylococcus epidermidis; experiment: Antibacterial activity tested against Staphylococcus epidermidis HCF Berset C
Summary of the method: (§1)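 MICs (µg/mL) determined by conventional agar dilution against a panel of eight Gram-negative and five Gram-positive reference strains.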

[3] = Geometric mean of antibacterial activity (Gram -ve bacteria) of the compound
Summary of the method: (§2)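 Geometric means calculated from agar-dilution MICs (µg/mL), taken separately across the five Gram-positive and the eight Gram-negative panel strains.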

Escherichia coli [4] = experiment: Antibacterial activity tested against Escherichia coli ATCC 8739; summary of the method: as §1
Bacteria = experiment: Geometric mean of antibacterial activity (Gram +ve bacteria) of the compound; summary of the method: as §2
Enterobacter cloacae = experiment: Antibacterial activity tested against Enterobacter cloacae OMNFI 174
Staphylococcus aureus [5] = experiment: Antibacterial activity against Staphylococcus aureus ATCC 6538; summary of the method: as §1
Shigella = experiment: Antibacterial activity tested against Shigella enteritidis; summary of the method: as §1
[6] = tested on: Staphylococcus epidermidis; experiment: Antibacterial activity tested against Staphylococcus epidermidis CPHL A2; summary of the method: as §1
Escherichia coli [7] = experiment: Antibacterial activity tested against Escherichia coli ISF 432; summary of the method: as §1
Providencia stuartii = experiment: Antibacterial activity tested against Providencia stuartii CNUR 5; summary of the method: as §1
Proteus vulgaris = experiment: Antibacterial activity tested against Proteus vulgaris CNUR 5; summary of the method: as §1
Staphylococcus aureus [8] = experiment: Antibacterial activity tested against Staphylococcus aureus; Range is 0.06-0.13 ug/mL
Klebsiella pneumoniae = experiment: Antibacterial activity tested against Klebsiella pneumoniae (Klebsiella pneumoniae) ATCC 10031; summary of the method: as §1
Staphylococcus aureus [9] = experiment: Antibacterial activity tested against Staphylococcus aureus Methicillin-and Ciprofloxacin resistants; Range is 4-8 ug/mL
Enterococcus faecium [10] = experiment: Antibacterial activity tested against Enterococcus faecium; Range is 0.5-2 ug/mL
Pseudomonas aeruginosa = experiment: Antibacterial activity tested against P. ae (Pseudomonas aeruginosa) ATCC 9027; summary of the method: as §1
Staphylococcus aureus [11] = experiment: Antibacterial activity against Staphylococcus aureus MPR 5; summary of the method: as §1
Enterococcus faecalis [12] = experiment: Antibacterial activity tested against Enterococcus faecalis; Range is 0.25-0.5 ug/mL
Enterococcus faecalis [13] = experiment: Antibacterial activity tested against Streptococcus faecalis LEP Br; summary of the method: as §1
Streptococcus pneumoniae = experiment: Antibacterial activity tested against Streptococcus pneumoniae; Range is 1-2 ug/mL
Enterococcus faecalis [14] = experiment: Antibacterial activity tested against Enterococcus faecalis
Enterococcus faecium [15] = experiment: Antibacterial activity tested against Enterococcus faecium
Staphylococcus aureus [16] = experiment: Antibacterial activity tested against Staphylococcus aureus Methicillin-and Ciprofloxacin resistants; Range is 2-8 ug/mL

SMILES	IC50 (Escherichia coli [1]) [µg/mL]	MIC [2] [µg/mL]	Geometric mean [3]	MIC (Escherichia coli [4]) [µg/mL]	Geometric mean (Bacteria)	MIC (Enterobacter cloacae) [µg/mL]	MIC (Staphylococcus aureus [5]) [µg/mL]	MIC (Shigella) [µg/mL]	MIC [6] [µg/mL]	MIC (Escherichia coli [7]) [µg/mL]	MIC (Providencia stuartii) [µg/mL]	MIC (Proteus vulgaris) [µg/mL]	MIC (Klebsiella pneumoniae) [µg/mL]	MIC (Pseudomonas aeruginosa) [µg/mL]	MIC (Staphylococcus aureus [11]) [µg/mL]	MIC (Enterococcus faecalis [13]) [µg/mL]	also measured
Cc1c(N2CCOCC2)c(N)cc2c(=O)c(C(=O)O)cn(C3CC3)c12	5.64 (≈ 16.4 µM)	0.125 (≈ 0.364 µM)	0.189	0.03 (≈ 0.0874 µM)	0.218	0.125 (≈ 0.364 µM)	0.125 (≈ 0.364 µM)	0.125 (≈ 0.364 µM)	0.25 (≈ 0.728 µM)	0.03 (≈ 0.0874 µM)	0.5 (≈ 1.46 µM)	8 (≈ 23.3 µM)	0.03 (≈ 0.0874 µM)	1 (≈ 2.91 µM)	0.125 (≈ 0.364 µM)	1 (≈ 2.91 µM)	MIC (Staphylococcus aureus [8]): 0.06 µg/mL (≈ 0.175 µM); MIC (Staphylococcus aureus [9]): 4 µg/mL (≈ 11.6 µM); MIC (Enterococcus faecium [10]): 0.5 µg/mL (≈ 1.46 µM); MIC (Enterococcus faecalis [12]): 0.25 µg/mL (≈ 0.728 µM); MIC (Streptococcus pneumoniae): 1 µg/mL (≈ 2.91 µM)
Cc1c(N2CCN(C)CC2)c(N)cc2c(=O)c(C(=O)O)cn(C3CC3)c12	3.78 (≈ 10.6 µM)	1 (≈ 2.81 µM)	0.205	0.03 (≈ 0.0842 µM)	1	0.125 (≈ 0.351 µM)	0.5 (≈ 1.4 µM)	0.06 (≈ 0.168 µM)	1 (≈ 2.81 µM)	0.03 (≈ 0.0842 µM)	2 (≈ 5.61 µM)	4 (≈ 11.2 µM)	0.03 (≈ 0.0842 µM)	2 (≈ 5.61 µM)	0.5 (≈ 1.4 µM)	4 (≈ 11.2 µM)	–
Cc1c(N2CC(C)CC(C)C2)c(N)cc2c(=O)c(C(=O)O)cn(C3CC3)c12 (stereo not drawn)	–	0.06 (≈ 0.162 µM)	0.641	0.125 (≈ 0.338 µM)	0.079	2 (≈ 5.41 µM)	0.03 (≈ 0.0812 µM)	2 (≈ 5.41 µM)	0.06 (≈ 0.162 µM)	0.03 (≈ 0.0812 µM)	0.5 (≈ 1.35 µM)	16 (≈ 43.3 µM)	0.06 (≈ 0.162 µM)	4 (≈ 10.8 µM)	0.03 (≈ 0.0812 µM)	1 (≈ 2.71 µM)	–
Cc1c(N2CCSCC2)c(N)cc2c(=O)c(C(=O)O)cn(C3CC3)c12	1.42 (≈ 3.95 µM)	0.125 (≈ 0.348 µM)	0.362	0.25 (≈ 0.696 µM)	0.123	0.25 (≈ 0.696 µM)	0.06 (≈ 0.167 µM)	0.125 (≈ 0.348 µM)	0.125 (≈ 0.348 µM)	0.03 (≈ 0.0835 µM)	2 (≈ 5.56 µM)	32 (≈ 89 µM)	0.02 (≈ 0.0556 µM)	1 (≈ 2.78 µM)	0.06 (≈ 0.167 µM)	0.5 (≈ 1.39 µM)	MIC (Enterococcus faecalis [14]): 0.5 µg/mL (≈ 1.39 µM); MIC (Staphylococcus aureus [8]): 0.06 µg/mL (≈ 0.167 µM); MIC (Enterococcus faecium [15]): 2 µg/mL (≈ 5.56 µM); MIC (Staphylococcus aureus [16]): 2 µg/mL (≈ 5.56 µM); MIC (Streptococcus pneumoniae): 1 µg/mL (≈ 2.78 µM)
Cc1c(N2CCN(C)CC2)c(N)cc2c(=O)c(C(=O)O)cn(-c3ccc(F)cc3)c12	–	128 (≈ 312 µM)	9.513	1 (≈ 2.44 µM)	111.43	16 (≈ 39 µM)	64 (≈ 156 µM)	16 (≈ 39 µM)	128 (≈ 312 µM)	1 (≈ 2.44 µM)	16 (≈ 39 µM)	> 128	1 (≈ 2.44 µM)	128 (≈ 312 µM)	128 (≈ 312 µM)	128 (≈ 312 µM)	–
Cc1c(N2CC(C)OC(C)C2)c(N)cc2c(=O)c(C(=O)O)cn(C3CC3)c12 (stereo not drawn)	–	0.125 (≈ 0.337 µM)	0.451	0.06 (≈ 0.162 µM)	0.122	1 (≈ 2.69 µM)	0.06 (≈ 0.162 µM)	1 (≈ 2.69 µM)	0.06 (≈ 0.162 µM)	0.03 (≈ 0.0808 µM)	0.5 (≈ 1.35 µM)	16 (≈ 43.1 µM)	0.03 (≈ 0.0808 µM)	4 (≈ 10.8 µM)	0.06 (≈ 0.162 µM)	1 (≈ 2.69 µM)	–
Cc1c(N2CCc3ccccc3C2)c([N+](=O)[O-])cc2c(=O)c(C(=O)O)cn(C3CC3)c12	–	2 (≈ 4.77 µM)	45.25	64 (≈ 153 µM)	3.482	64 (≈ 153 µM)	64 (≈ 153 µM)	64 (≈ 153 µM)	4 (≈ 9.54 µM)	4 (≈ 9.54 µM)	64 (≈ 153 µM)	64 (≈ 153 µM)	64 (≈ 153 µM)	64 (≈ 153 µM)	0.25 (≈ 0.596 µM)	4 (≈ 9.54 µM)	–
Cc1c(N2CCN(C)CC2)c([N+](=O)[O-])cc2c(=O)c(C(=O)O)cn(C3CC3)c12	–	4 (≈ 10.4 µM)	13.454	16 (≈ 41.4 µM)	4.595	8 (≈ 20.7 µM)	4 (≈ 10.4 µM)	1 (≈ 2.59 µM)	2 (≈ 5.18 µM)	4 (≈ 10.4 µM)	32 (≈ 82.8 µM)	64 (≈ 166 µM)	16 (≈ 41.4 µM)	64 (≈ 166 µM)	4 (≈ 10.4 µM)	16 (≈ 41.4 µM)	–
Cc1c(N2CCCCCC2)c(N)cc2c(=O)c(C(=O)O)cn(C3CC3)c12	–	0.2 (≈ 0.563 µM)	0.763	2 (≈ 5.63 µM)	0.275	1 (≈ 2.81 µM)	0.125 (≈ 0.352 µM)	1 (≈ 2.81 µM)	0.25 (≈ 0.703 µM)	0.03 (≈ 0.0844 µM)	0.5 (≈ 1.41 µM)	32 (≈ 90 µM)	0.03 (≈ 0.0844 µM)	4 (≈ 11.3 µM)	0.125 (≈ 0.352 µM)	2 (≈ 5.63 µM)	–
